Screening data from PubChem BioAssay.
OXTR agonist – activates the human oxytocin receptor; CHO-OTR cells, Fluo-8 calcium fluorescence; normalized: DMSO 0%, oxytocin 100%; activation, % at 3 µM; 0.32% of 320,000 active; AID 2435;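 active = activation above the mean of all tested compounds plus 3 SD, cutoff set per screening run, cut at about 20% in these data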;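 also: peak over basal fluorescence ratio from a 100 s FLIPR kinetic read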
OX1R antag-1 – antagonists of human orexin 1 receptor (OX1R). OX1R-expressing cells, FRET antagonist read-out. inhibition, % at 6.6 µM. 1.8% of 330,000 active. O43613. AID 485270; in the data active = inhibition mostly above about 38%, no sharp cut-off; inactive = mostly below about 40%;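 also: 0% = agonist challenge alone and 100% = reference antagonist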
Target sequence (O43613 whole entry, looked up): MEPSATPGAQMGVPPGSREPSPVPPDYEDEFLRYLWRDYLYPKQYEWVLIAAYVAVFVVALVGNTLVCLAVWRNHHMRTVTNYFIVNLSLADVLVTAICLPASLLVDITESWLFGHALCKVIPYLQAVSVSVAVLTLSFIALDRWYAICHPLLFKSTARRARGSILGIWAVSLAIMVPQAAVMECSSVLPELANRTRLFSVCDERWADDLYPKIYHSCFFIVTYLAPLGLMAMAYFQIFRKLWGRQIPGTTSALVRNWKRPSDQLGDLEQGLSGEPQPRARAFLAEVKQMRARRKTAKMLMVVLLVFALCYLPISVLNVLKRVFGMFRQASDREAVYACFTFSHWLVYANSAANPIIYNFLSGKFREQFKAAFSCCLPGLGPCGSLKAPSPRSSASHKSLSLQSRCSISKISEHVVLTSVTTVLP
OX1R antag-2 – antagonists of human orexin 1 receptor. inhibition, % at 5 µM. CHO/OX1R cells, Fluo-8 calcium fluorescence, orexin A. 0.43% of 330,000 active;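 active = inhibition above its plate's threshold, mean inhibition of all tested compounds on the plate plus 3 SD, cut at about 37% in these data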;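 also: 0% = orexin A challenge wells and 100% = SB-334867-A antagonist wells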
V1R ag counter – activates human V1a receptor in oxytocin agonist counter-screen; P37288; CHO-V1R cells, Fluo-8 calcium fluorescence, agonist mode; 0% DMSO, 100% 3 nM vasopressin; activation, % at 3 µM; 0.25% of 320,000 active; AID 2797;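 active = activation above the mean activation of all tested compounds plus 3 SD, per screening run, cut at about 20% in these data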;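 also: signal is peak over basal fluorescence ratio across a 100 second FLIPR read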
CHO parental Ca – counter-screen: ATP calcium response change in parental CHO cells | parental CHO-K1, ATP-induced calcium, Fluo-8 fluorescence | inhibition, % at 5.6 µM | 0.63% of 330,000 active | AID 463079;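 active = inhibition above that plate's mean sample inhibition plus 3 SD, cut at about 26% in these data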;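 also: 0% = ATP-challenged DMSO wells and 100% = DMSO wells without ATP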
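Material – parental CHO cells · Reagent – ATP stimulus · Compound – single nominal dose of 5.6 µM per compound · Detection – Fluo-8 fluorescence · Read-out basis – percent inhibition of calcium signal · Controls – ATP-challenged DMSO wells low, unchallenged DMSO wells high · Repeats – no replicates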
OXTR potentiate – potentiators of human oxytocin receptor; CHO-OTR cells, Fluo-8 calcium fluorescence, potentiator mode; 0% = oxytocin EC15, 100% = EC100; activation, % at 3 µM; P30559; 0.061% of 320,000 active;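 active = activation above that plate's cutoff, the mean activation of tested compounds plus 3 SD, cut at about 6.6% in these data, passing the limit was not always enough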;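 also: 100% uses oxytocin at 75 nM as the full agonist control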
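assay system = CHO-OTR cells, human receptor | schedule = compound 6 min at room temperature before oxytocin, 100 s read | detection = Fluo-8 intracellular calcium fluorescence, ex 470-495, em 515-575 nm | evaluation = normalized max/min fluorescence ratio, % activation | control set = EC15 oxytocin alone as 0%, 75 nM oxytocin (EC100) as 100%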
OX1R HTRF confirm – confirmation of human orexin 1 receptor antagonists, HTRF format | OX1R-expressing cells, HTRF antagonist assay | AID 492964 | shares compounds with OX1R antag-1 | 49% of 1,800 active | inhibition, % at 6.6 µM; in the data active = inhibition above about 55%;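 also: CHO cells expressing OX1R stimulated with orexin A at about EC80; 0% = agonist challenge alone and 100% = reference antagonist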
CHO-K1 HTRF – signal in parental CHO-K1 cells, OX1R antagonist counter-screen | 48% of 1,800 active | shares compounds with OX1R antag-1 | inhibition, % at 6.6 µM | HTRF counterscreen; in the data active = inhibition above about 17%;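 also: 0% = agonist challenge with vehicle and 100% = vehicle alone without agonist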
* hit, by the source's call; / = no result shown. Compounds with a hit are over-represented: about 2.7% of the library has one in this group of screens.

SMILES | OXTR agonist | OX1R antag-1 | OX1R antag-2 | V1R ag counter | CHO parental Ca | OXTR potentiate | OX1R HTRF confirm | CHO-K1 HTRF
CN(C(=O)COC(=O)CSc1ccc(C(N)=O)cc1[N+](=O)[O-])C1CCS(=O)(=O)C1 (configuration not stated) | 1 | 77* | 7 | 1 | 13 | -7 | 44 | 69*
CC1=C(C#N)C(c2cccnc2)C2=C(N1)c1ccccc1C2=O (configuration not stated) | -1 | 96* | -7 | 1 | 4 | -6 | 0 | -26
O=C(Cn1cccc1C(=O)c1ccccc1)NCCC1=CCCCC1 | -3 | 98* | -36 | -2 | -15 | -7 | 23 | 2
Nc1cc(Nc2ccccc2)c2nonc2c1[N+](=O)[O-] | -1 | 34 | -11 | 0 | 10 | -10 | / | /
CCOc1cc2c(cc1C=O)OC(C)C2 (configuration not stated) | 0 | 21 | -4 | 0 | 10 | -10 | / | /
CCN(CC)c1ccc(N=Nc2nn(C)c(C)c2[N+](=O)[O-])cc1 | -3 | 88* | -27 | -2 | -15 | -4 | 43 | 29*
COCCn1c(SCC(=O)N2CCOCC2)nc2ccccc2c1=O | 1 | 18 | -14 | 1 | -4 | -2 | / | /
O=[N+]([O-])c1cc([N+](=O)[O-])c2cc(-c3cccnc3)[nH]c2c1 | 3 | 10 | -5 | 3 | 4 | -4 | / | /
CCOc1cc(/C=C2\NC(=O)NC2=O)cc([N+](=O)[O-])c1O | 0 | 128* | -3 | 0 | -6 | 4 | 58* | 69*
N#Cc1cc(NCC2CCCO2)c([N+](=O)[O-])cc1C#N (configuration not stated) | -1 | 126* | -16 | 1 | -1 | -8 | 51 | 71*
Cc1nonc1C(=O)N/N=C/c1ccc([N+](=O)[O-])o1 | 0 | 144* | -8 | 0 | 2 | -10 | 52 | 81*
O=C(Nc1nc2ccsc2c(=O)s1)c1ccco1 | -1 | 18 | -1 | -1 | 1 | 4 | / | /
Cn1c(=O)c2nc(Cl)c(-c3ccccc3)nc2n(C)c1=O | -2 | 87* | -16 | -1 | -5 | 10 | 52 | 80*
CSC1=N/C(=C/c2ccc(-n3cncn3)cc2)C(=O)N1 | 0 | 86* | -11 | 1 | -4 | 5 | 35 | 25*
CNC(=O)COC(=O)c1ccc([N+](=O)[O-])cc1Cl | 0 | 120* | -10 | 0 | -13 | 0 | 46 | 74*
CC(C)N(C(=O)Nc1ccc2nsnc2c1)C(C)C | 0 | 143* | -15 | 2 | -15 | -9 | 31 | 31*
CC(=O)Nc1ccc(C(=O)NNC(=O)c2cc([N+](=O)[O-])cc([N+](=O)[O-])c2)cc1 | 0 | 80* | -3 | 3 | -11 | -10 | 49 | 73*
CC1CCCC(C)N1C(=O)COC(=O)c1nn(C)c(=O)c2ccccc12 (configuration not stated) | 0 | 18 | -17 | 0 | -11 | -4 | / | /
COc1ccc(NC2=C(NCCO)C(=O)c3ccccc3C2=O)cc1 | 0 | 23 | 1 | 0 | -3 | -10 | / | /
Cc1cccc(N2CCN(C(=O)Cn3nc(C)n4cccc4c3=O)CC2C)c1 (configuration not stated) | 0 | 3 | -10 | 1 | -6 | -4 | / | /
COc1ccc(OC)c2sc(N3CCN(C(=O)c4ccc5ncsc5c4)CC3)nc12 | 0 | 13 | -24 | 1 | -22 | -3 | / | /
CCOC(=O)C1CCN(C(=O)CSc2ccccc2Cl)CC1 | -1 | 11 | -25 | 0 | -25 | 0 | / | /
CCn1c(C)cc(O)c(C(=O)Nc2cccc(Cl)c2)c1=O | 0 | 3 | -8 | 0 | -9 | -9 | / | /
COCCCNC(=O)Cn1cc(/C=C(\C#N)C(=O)NC2CC2)c2ccccc21 | 3 | 1 | -8 | 0 | -9 | -1 | / | /
O=[N+]([O-])c1ccc2nnn(O)c2c1 | 0 | 91* | -13 | 1 | -8 | -5 | 31 | 46*
SMILES | OXTR agonist | OX1R antag-1 | OX1R antag-2 | V1R ag counter | CHO parental Ca | OXTR potentiate | OX1R HTRF confirm | CHO-K1 HTRF
Cc1nc2ccccn2c1-c1csc(Nc2cccc(C(=O)O)c2)n1 | 0 | 7 | -4 | -1 | -13 | -3 | / | /
N#Cc1cccn1-c1nccc(-c2cccs2)n1 | -2 | 87* | -9 | 0 | -18 | 12 | 75* | 2
CC(C)CCN1C(Nc2ccccc2)=NC[C@@H]1CC(C)C | 1 | 14 | -16 | 1 | -16 | 1 | / | /
Cc1nn2c3ccccc3nc2c2ccccc12 | -2 | 88* | 25 | 0 | -11 | -13 | 83* | -12
O=C(Nc1ccc(N2CCN(C(=O)c3ccccc3)CC2)c(Cl)c1)c1ccco1 | 5 | 16 | -21 | 8 | -13 | -20 | / | /
O=C(C1CCCN(S(=O)(=O)c2ccccc2[N+](=O)[O-])C1)N1CCCC1 (configuration not stated) | 0 | 122* | 22 | 0 | 1 | -2 | 27 | 4
COc1cc(C(=O)NCC(c2cccs2)N2CCOCC2)cc(Br)c1OCc1ccccc1 (configuration not stated) | 1 | 4 | -28 | 0 | -27 | -9 | / | /
COc1ccc(C(=O)Nc2cc(OC)cc3cccnc23)cc1 | -1 | 99* | 26 | 1 | -18 | -14 | 86* | 22*
COc1ccccc1NC(=O)CS(=O)(=O)c1cccc2nsnc12 | 0 | 100* | -24 | -1 | -2 | -17 | 36 | 37*
CN(C)C(CNC(=O)CSc1nc2sc3c(c2c(=O)n1C)CCCC3)c1ccccc1 (configuration not stated) | 2 | 12 | -9 | 4 | -21 | -2 | / | /
Oc1ccc(NC(=S)N=Nc2c(O)[nH]c3ccccc23)cc1 | 1 | 92* | -4 | 0 | -7 | -7 | 80* | 7
CC1CCCCN1C(=O)COc1ccc(S(=O)(=O)N2CCCC2)cc1[N+](=O)[O-] (configuration not stated) | 1 | 17 | -20 | 0 | 0 | -1 | / | /
CCn1c(=O)c(C(=O)Nc2ncccc2O)c(O)c2ccccc21 | -1 | 9 | -4 | 1 | -14 | 1 | / | /
O=[N+]([O-])c1cnccc1Nc1ccc(F)cc1 | 0 | 127* | -16 | 0 | 6 | -5 | 36 | 33*
O=C(NNC(=O)c1ccc([N+](=O)[O-])o1)c1ccccc1 | 1 | 136* | -5 | 1 | -7 | -10 | 59* | 64*
Cc1ccc[n+](-c2nc3ccccc3nc2C(=C=[N-])C#N)c1 | 1 | 96* | 5 | 1 | 4 | -5 | 36 | 41*
